Bioassay records (PubChem)
HSF1 activator: increases HSF-1 driven luciferase reporter signal; 300,000 compounds, 1.7% hits; activation, % at 9 µM; AID 504408; NIH3T3-HGL HSF-1 luciferase reporter, MG132, 8 h; 100% = twice DMSO control signal;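 active = mean replicate activation of at least 50% with a set share of replicates each reaching 50%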;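 note: 0% = median of the neutral control wells and 100% = twice that signal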
T cruzi repl: T. cruzi replication inhibition; inhibition, % (concentration not given with the values); T. cruzi beta-gal in NIH3T3, luminescence, 90 h; AID 1885; 300,000 compounds, 1.4% hits;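 active = mean inhibition across valid replicates above about 55%, limit read from the data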;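 note: signal also drops with host cell toxicity which is not excluded here; 0% = plate median of DMSO wells and 100% = zero luminescence signal; higher percent means less beta-gal luminescence so fewer parasites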
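Assay system: NIH/3T3 fibroblasts plus reporter T. cruzi. Amount: NIH/3T3 cells, 5,000 per well. Buffer or medium: DMEM, 2% fetal bovine serum. Doses: compound pinned at 50 nL/well, DMSO. Schedule: ≥90 h infection period, 3 h prior cell attachment. Signal: luminescent β-galactosidase signal after 60 min lysis. Read-out: parasite load inhibition, %.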
HSF1 inh: HSF1 inhibition; NIH3T3-HGL HSE-luciferase, MG132-induced, luminescence 8 h; active compounds read low; activity change, negative = inhibition, % at 7.5 µM (by protocol); 300,000 compounds, 0.77% hits; AID 2098;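 active = more than half of replicate wells show activity change below -50%, luminescence cut by over half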;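 note: luciferase reports HSF-1 transcriptional activity via heat shock element; 0% = median of DMSO wells and -100% = zero luminescence signal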
Hsp70 act: switches on Hsp70 transcription; 200,000 compounds, 0.04% hits; activation, % at 10 µM; HeLa Hsp70 promoter luciferase reporter, luminescence; scaled: vehicle 0, proteasome-inhibitor control 100%;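 active = activation above the mean across all tested compounds plus 3 SD, cutoff set per campaign, cut at about 5.5% in these data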;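 note: 100% = MG132 at 30 µM as the positive control and 0% = DMSO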
Lmaj promast: reduces viability of Leishmania major promastigotes | resazurin fluorescence viability | inhibition, % at 10 µM | 200,000 compounds, 9% hits | AID 1063; in the data active = inhibition above about 50%;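 note: promastigotes grown with compound for 44 hours at 28 °C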
Numbers without * were called inactive. This excerpt belongs to a sample that is enriched for hits.

Screening O=C(NCC(c1cccnc1)N1CCOCC1)C1CCCCC1 (stereo not given) returned HSF1 activator -14, T cruzi repl 0, HSF1 inh -10, Hsp70 act 0 and Lmaj promast -6.
Screening O=S(=O)(c1ccccc1)c1ncc(C(F)(F)F)cc1O returned HSF1 activator -10, T cruzi repl 5, HSF1 inh -2, Hsp70 act 0 and Lmaj promast 1.
For Cc1occc1-c1nnc(SCC(=O)N2CCCc3ccccc32)n1Cc1ccco1 the results were HSF1 activator 14, T cruzi repl 11, HSF1 inh 14, Hsp70 act 0 and Lmaj promast 74*.
Screening O=c1cc(-c2ccc(Cl)cc2)[nH][nH]1 returned HSF1 activator -9, T cruzi repl -10, HSF1 inh 6, Hsp70 act 0 and Lmaj promast -6.
CCOC(=O)N1CCN(C(=S)Nc2ccc3nc(N4CCN(CC)CC4)cc(C)c3c2)CC1 was read as HSF1 activator -1, T cruzi repl 23, HSF1 inh 4, Hsp70 act -1 and Lmaj promast 72*.
For c1coc(-c2nc3nc4ccccc4nc3n2CC2CCCO2)c1 (stereo not given) the results were HSF1 activator 56*, T cruzi repl -1, HSF1 inh 15, Hsp70 act 0 and Lmaj promast 25.
For O=C(O)CCC(=O)Nc1nnc(C(F)(F)F)s1 the results were Hsp70 act 0 and Lmaj promast -1.
Cc1cc2cc(CN(C(=O)C3CC3)C3CCCC3)c3nnnn3c2cc1C was read as HSF1 activator 23, T cruzi repl 13, HSF1 inh -1, Hsp70 act 0 and Lmaj promast 6.
`COc1ccc2[nH]c(=O)c(CN(Cc3cccs3)C(=S)Nc3ccccc3)cc2c1` gave HSF1 activator -1, T cruzi repl 37, HSF1 inh 1, Hsp70 act 0 and Lmaj promast 98*.
Screening COc1ccc(N(CC(=O)Nc2cccc(OC)c2)S(=O)(=O)c2c(C)nn(C)c2C)cc1 returned Hsp70 act 0 and Lmaj promast 57*.
For O=[N+]([O-])c1cccnc1NCc1cccs1 the results were HSF1 activator 6, T cruzi repl 0, HSF1 inh -8, Hsp70 act 0 and Lmaj promast -2.
Screening COc1cccc(/C=C2/CN(C)CC3=C2OC(N)=C(C#N)C3c2cccc(OC)c2)c1 (stereo not given) returned HSF1 activator 20, T cruzi repl 26, HSF1 inh 23, Hsp70 act 0 and Lmaj promast 53*.
For COc1cc(C(=O)NNC(=S)NC(=O)c2ccc(F)cc2)cc(OC)c1OC the results were HSF1 activator -18, T cruzi repl 65* and HSF1 inh -3.
`O=C(CN1C(=O)NC2(CCCC2)C1=O)N1CCc2ccccc2C1` gave HSF1 activator 1, T cruzi repl 1, HSF1 inh -5, Hsp70 act 0 and Lmaj promast -2.
Screening COc1ccc(OC)c(S(=O)(=O)N2CCCC(C(=O)NCc3cccnc3)C2)c1 (stereo not given) returned HSF1 activator -20, T cruzi repl 7 and HSF1 inh -2.
`C/C(=N\N1CCN(C)CC1)c1ccc(OC(F)F)cc1` gave HSF1 activator -24, T cruzi repl 3, HSF1 inh -11, Hsp70 act 0 and Lmaj promast -8.
For N#C/C(=C/c1ccc(N2CCCCC2)o1)c1cccc(F)c1 the results were HSF1 activator 172*, T cruzi repl 56*, HSF1 inh 128, Hsp70 act 0 and Lmaj promast 17.
CCNC(=O)NC(=O)C(C)OC(=O)CCCSc1nc2ccccc2s1 (stereo not given) was read as HSF1 activator 1, T cruzi repl -7, HSF1 inh 6, Hsp70 act 0 and Lmaj promast 64*.
Screening N=c1n(CCN2CCOCC2)c2ccccc2n1CC(=O)c1cccc([N+](=O)[O-])c1 returned HSF1 activator -5, T cruzi repl 9 and HSF1 inh -11.
For Oc1ccc(C23CC4CC(CC(C4)C2)C3)cc1O the results were HSF1 activator 10, T cruzi repl 2 and HSF1 inh 12.
`Cc1cc(C(=O)COC(=O)C2=COCCO2)c(C)n1-c1ccccc1` gave HSF1 activator 49 and HSF1 inh 49.
Screening Clc1ccc(/C=C/c2nc3ccccc3[nH]2)cc1 returned HSF1 activator 19, T cruzi repl 33, HSF1 inh -8, Hsp70 act -1 and Lmaj promast 31.
Screening CC1CC(N(C(=O)c2ccco2)c2ccccc2)c2ccccc2N1C(=O)c1ccco1 (stereo not given) returned HSF1 activator 0, T cruzi repl 12, HSF1 inh -1, Hsp70 act 0 and Lmaj promast 62*.
`O=C1CC(/C=C/c2ccccn2)=Nc2ccccc2N1` gave HSF1 activator 4, T cruzi repl 12, HSF1 inh 3, Hsp70 act 0 and Lmaj promast 82*.
Cc1ccc(C2=Nc3ccccc3NC(C)(c3ccc(C)o3)C2)o1 (stereo not given) was read as HSF1 activator 53*, T cruzi repl 10, HSF1 inh 40, Hsp70 act 1 and Lmaj promast 18.
Screening CCOC(=O)c1nc(NCc2ccccc2C)c2ccccc2n1 returned HSF1 activator -51, T cruzi repl 13, HSF1 inh -37, Hsp70 act 0 and Lmaj promast 65*.
`COc1ccc(CCNC(=O)C2CCN(S(=O)(=O)c3ccc4nc5c(c(C(=O)O)c4c3)CCCC5)CC2)cc1OC` gave HSF1 activator -16, T cruzi repl -6 and HSF1 inh 2.
For O=C1N(Cc2cccc(Cl)c2)C[C@@H]2C[C@@H](c3cccc4ncccc34)N3CCC[C@@]123 the results were HSF1 activator 14, T cruzi repl 8, HSF1 inh 12, Hsp70 act 0 and Lmaj promast 100*.
COc1ccc(NC(=O)c2cccc(NC(=O)C(C)C)c2)c([N+](=O)[O-])c1 was read as HSF1 activator -7, T cruzi repl -1, HSF1 inh 3, Hsp70 act 0 and Lmaj promast 73*.
`CC(C)(C)c1ccccc1OCCCCN1CCCC1` gave HSF1 activator -8, T cruzi repl inconclusive, HSF1 inh -11, Hsp70 act 0 and Lmaj promast 99*.
For Cc1ccccc1OCCCC(=O)Nc1ccccc1C(F)(F)F the results were HSF1 activator 91*, T cruzi repl 0, HSF1 inh 38, Hsp70 act 0 and Lmaj promast -3.
CCOc1ccc(NC(=S)N(CCc2c(C)[nH]c3ccc(C)cc23)Cc2ccco2)cc1 was read as HSF1 activator -1, T cruzi repl 45, HSF1 inh 3, Hsp70 act 0 and Lmaj promast 73*.
